Where a SMILES comes first, the peptide text is derived from it. [ ]: non-standard residue; d: D form. Hica(2S) = CC(C)C[C@H](O)C(=O)O
Legend:
[1] = Solubility limit in water; assay type: physicochemical
[2] = TEM of nanofiber formation and degradation; assay type: physicochemical; conditions: 2 mM in PBS, 37°C, 7 days
[3] = Macroscopic hydrogel degradation visualised with Congo red; assay type: physicochemical
Procedure, shortened: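 50 µM Congo red added to the aqueous peptide solution (sonicated, held overnight at room temperature) while making 15 mM gels. Gels pipetted into multi-well dishes, immersed in PBS at 37°C and photographed over 28 days.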

[4] = Oscillating rheometry of hydrogels; assay type: physicochemical
Procedure, shortened: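 Peptide held overnight in water at 30 or 15 mM, cast on a glass slide inside an 8-mm filter-paper ring, and gelled under a PBS overlay for 2 h. PBS removed, parallel-plate frequency sweep 0.1–3.162 Hz at 0.1% strain, harmonic distortion under 10%. For ageing, gels held submerged in PBS at 37°C for 1 or 3 days. Mean ± SD of 3–5 separate gels; G'/G'' at 1 Hz compared by ANOVA-Tukey or t-test, p<0.05.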

C3H10T½ cells = assay: 3D microgel cell culture; assay type: cell-based, mouse; conditions: C3H10T½ cells in hydrogel
Procedure, shortened: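 Cells kept in Eagle's Basal Medium with 10% FBS, L-glutamine, 1 mM sodium pyruvate and non-essential amino acids. They were trypsinized, resuspended at 6,000 cells/µL in 10% sucrose with antibiotics, and mixed 1:2 with 22.5 mM aqueous peptide. The mixture (2,000 cells/µL) was pipetted into culture medium in 4–5 µL droplets to gel. Phase contrast imaging at day 3. MTS at 4 h, 3 and 5 days; mean ± SD of 3 wells.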

α-chymotrypsin = conditions: cited from earlier work
trypsin = conditions: cited from earlier work
papain = conditions: cited from earlier work

Row | solubility [1] [mM] | Nanofiber state by TEM at day 7 [2] | Time for which integrity of acellular hydrogel could be maintained ([3]; 15 mM acellular hydrogel, PBS, 37°C) | Gel appearance over 28 days (Congo red stained) ([3]; 15 mM hydrogel, immersed in PBS at 37°C, 28 days, representative of 3 gels) | Storage modulus of hydrogel ([4]; 30 mM hydrogel, PBS-gelled 2 hours, 0.1% strain, mean of 3 – 5 samples) [kPa] | Storage modulus (G') relative to Q11 hydrogel ([4]; 30 mM hydrogels, PBS-gelled 2 hours, 0.1% strain, calculated at 1 Hz) | Change of hydrogel moduli (G', G'') over time ([4]; hydrogels submerged in PBS, 37°C, up to day 3) | Compound | Proliferation of encapsulated cells (C3H10T½ cells; over 5 days, MTS assay, 3 wells) | Morphology of encapsulated cells (C3H10T½ cells; phase contrast) | Resistance to proteolysis (α-chymotrypsin) | Resistance to proteolysis (trypsin) | Resistance to proteolysis (papain)
1 | ≥ 30 | shorter and thinner | about 14 days | faded and disappeared | > 100 | about 6 times | decreased significantly | CC(=O)N[C@@H](CCC(N)=O)C(=O)N[C@@H](CCC(N)=O)C(=O)N[C@@H](CCCCN)C(=O)N[C@@H](Cc1ccccc1)C(=O)N[C@@H](CCC(N)=O)C(=O)O[C@@H](CC(C)C)C(=O)N[C@@H](CCC(N)=O)C(=O)N[C@@H](Cc1ccccc1)C(=O)N[C@@H](CCC(=O)O)C(=O)N[C@@H](CCC(N)=O)C(=O)N[C@@H](CCC(N)=O)C(N)=O [Depsi-L] (Ac-QQKFQ[Hica(2S)]QFEQQ-NH2; N-terminus assumed) | proliferated | more spread morphology |  |  | 
2 |  |  |  |  |  |  |  | (AEAEAKAK)2 |  |  | highly resistant | highly resistant | highly resistant

Reference: publication PMC3819105 (Biomaterials science, 2013)
